Source: ChEMBL document CHEMBL1134702, “Arylalkylidene rhodanine with bulky and hydrophobic functional group as selective HCV NS3 protease inhibitor” (Bioorg Med Chem Lett, 2001)

Legend:
NS3 = NS3 (Hepatitis C virus, UniProt A3EZJ3); assay: Inhibitory activity against hepatitis C virus (HCV) NS3 protease; parameters: species or system Hepacivirus hominis
In short: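 His-tagged HCV NS3 fusion expressed in BL21(DE3) E. coli, purified, quantified by densitometry against BSA. Reaction started with GST-bead 5A5B substrate (3 µg); 37 °C, 15 min or <40% conversion. Cleavage read by SDS-PAGE, Coomassie, densitometry; IC50 determined.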

Plasminogen = Plasminogen (Homo sapiens, UniProt P00747); assay: Inhibitory activity against plasmin
Plasminogen, sequence (P00747 97-580 limits assumed): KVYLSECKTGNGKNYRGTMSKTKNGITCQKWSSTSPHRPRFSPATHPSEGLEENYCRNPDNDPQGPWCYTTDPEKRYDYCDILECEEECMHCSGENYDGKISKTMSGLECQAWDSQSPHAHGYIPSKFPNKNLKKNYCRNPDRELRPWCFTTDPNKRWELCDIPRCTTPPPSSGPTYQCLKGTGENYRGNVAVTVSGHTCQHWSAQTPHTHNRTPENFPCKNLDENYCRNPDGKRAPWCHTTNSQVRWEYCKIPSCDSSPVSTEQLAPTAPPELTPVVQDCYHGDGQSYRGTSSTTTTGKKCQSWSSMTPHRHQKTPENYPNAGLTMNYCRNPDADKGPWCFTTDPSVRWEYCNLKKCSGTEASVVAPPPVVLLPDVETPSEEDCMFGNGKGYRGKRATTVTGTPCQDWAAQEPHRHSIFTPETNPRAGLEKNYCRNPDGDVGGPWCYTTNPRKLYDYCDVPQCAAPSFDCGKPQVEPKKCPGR
Plasminogen, sequence (P00747 581-810 limits assumed): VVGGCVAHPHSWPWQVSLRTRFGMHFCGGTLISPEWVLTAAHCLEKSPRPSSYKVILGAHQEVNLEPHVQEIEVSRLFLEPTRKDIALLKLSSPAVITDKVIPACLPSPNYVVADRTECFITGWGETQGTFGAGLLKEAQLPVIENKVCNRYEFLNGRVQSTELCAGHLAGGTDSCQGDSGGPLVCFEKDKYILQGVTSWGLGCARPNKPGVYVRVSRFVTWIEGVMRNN
In short: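 Fluorogenic casein-substrate protease kit assay using 0.002U plasmin per reaction at 30 °C, stopped within the linear phase of the reaction; IC50 determined.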

NS3, sequence (A3EZJ3 whole entry, the tested form may be a part): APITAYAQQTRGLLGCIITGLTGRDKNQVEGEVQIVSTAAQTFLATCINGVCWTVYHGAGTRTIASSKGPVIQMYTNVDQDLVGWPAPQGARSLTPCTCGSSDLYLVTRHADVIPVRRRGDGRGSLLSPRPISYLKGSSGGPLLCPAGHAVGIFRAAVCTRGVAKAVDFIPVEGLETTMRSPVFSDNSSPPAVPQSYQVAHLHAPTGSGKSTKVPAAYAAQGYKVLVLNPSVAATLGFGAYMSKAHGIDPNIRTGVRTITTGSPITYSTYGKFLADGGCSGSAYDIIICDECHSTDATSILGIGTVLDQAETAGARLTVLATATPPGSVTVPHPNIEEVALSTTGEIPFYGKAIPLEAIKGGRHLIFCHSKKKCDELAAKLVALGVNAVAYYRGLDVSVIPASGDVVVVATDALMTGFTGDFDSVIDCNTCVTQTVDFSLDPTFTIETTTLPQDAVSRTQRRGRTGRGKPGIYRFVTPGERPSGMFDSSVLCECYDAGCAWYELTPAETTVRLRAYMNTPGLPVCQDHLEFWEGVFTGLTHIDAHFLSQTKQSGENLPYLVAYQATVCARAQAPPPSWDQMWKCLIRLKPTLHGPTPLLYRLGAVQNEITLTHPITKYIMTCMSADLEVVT

Row | Compound | IC50 (NS3) [µM] | IC50 (Plasminogen) [µM]
1 | CCOC(=O)CN1C(=O)/C(=C(\C)c2cccc(OC(=O)N[C@@H](CC(C)C)C(=O)N(CCN(Cc3ccc(C(=O)OC)cc3)Cc3ccc(C(=O)OC)cc3)Cc3ccc(Cl)cc3)c2)SC1=S | 16 | 20
2 | CCOC(=O)CN1C(=O)/C(=C(\C)c2cccc(NS(=O)(=O)c3ccc(-c4ccc(S(=O)(=O)NCCNC(=O)OC(C)(C)C)cc4)cc3)c2)SC1=S | 15 | 20
3 | C/C(=C1/SC(=S)N(CC(=O)O)C1=O)c1ccc(-c2ccccc2)cc1 | 20 | 7

Further lines, results first:

Row | IC50 (NS3) [µM] | IC50 (Plasminogen) [µM] | Compound
4 | 40 | < 1 | C=CCN1C(=O)/C(=C/c2cc3c(cc2[N+](=O)[O-])OCO3)SC1=S
5 | 64 | 13 | O=C(O)CN1C(=O)/C(=C/c2cc([N+](=O)[O-])ccc2F)SC1=S
6 | 71 | < 1 | COC(=O)CN1C(=O)/C(=C/c2cc3c(cc2[N+](=O)[O-])OCO3)SC1=S
